# In ChEMBL document CHEMBL3351411, “Identification and synthesis of quinolizidines with anti-influenza a virus activity” (ACS Med Chem Lett, 2014):
# Calls of active or inactive are those of the source. The rule behind the calls is not given here.
# Columns and labels:
# [1] = Cytotoxicity against MDCK cells assessed as reduction in cell viability after 48 hrs by CellTiter-Glo assay; assay type: cell-based, Canis lupus familiaris; details: dog
# How it was run: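 Uninfected MDCK cells were exposed to compound. CC50 is the concentration that reduced cell viability by 50%.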
# Influenza A virus = test: Antiviral activity against Influenza A virus (A/Puerto Rico/8/34(H1N1)) infected in MDCK cells assessed as inhibition of virus-induced cytocidal activity after 48 hrs by CellTiter-Glo assay; assay type: functional, organism-based; details: A/Puerto Rico/8/1934(H1N1)
# How it was run: (§1)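 MDCK cells infected with PR8 (mouse-adapted A/Puerto Rico/8/1934) or VR1679 at MOI = 1 and treated with compound at various concentrations for 2 days. Percent protection from virus killing was calculated by a formula. EC50 is the concentration giving 50% protection from the cytocidal effect. Values are mean ± SD of three independent experiments.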
# Influenza A virus H3N2 [2] = test: Antiviral activity against Influenza A virus H3N2 VR1679 infected in MDCK cells assessed as inhibition of viral nucleoprotein production at 10 uM after 6 hrs by immunostaining-based confocal microscopy; assay type: functional, organism-based
# How it was run: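 VR1679 infected MDCK cells at MOI = 1 with compound at 10 μM for 6 h. Cells were immunostained with FITC-conjugated anti-NP antibodies and DAPI for nuclei, and viral NP was imaged by laser-scanning confocal microscopy. Infected cells without compound served as controls.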
# Influenza A virus H3N2 [3] = test: Antiviral activity against Influenza A virus H3N2 VR1679 infected in MDCK cells assessed as inhibition of virus-induced cytocidal activity after 48 hrs by CellTiter-Glo assay; assay type: functional, organism-based; how it was run: as §1
# MDCK = test: Binding affinity to recombinant Influenza A virus (A/Puerto Rico/8/1934(H1N1)) nucleoprotein in culture medium assessed as protection from Influenza A virus H3N2 VR1679-induced MDCK cytocidal activity after 2 days by CellTiter-Glo assay; assay type: cell-based
# How it was run: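 MDCK cells infected with VR1679 at MOI = 1, treated with compound with or without recombinant A/Puerto Rico/8/1934 NP at 500 μg/mL in the culture medium. Percent protection from virus killing was read 2 days after infection. Values are mean ± SD of three independent experiments.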
# Influenza A virus H3N2 [4] = test: Antiviral activity against Influenza A virus H3N2 VR1679 infected in MDCK cells assessed as inhibition of virus-induced cytocidal activity compound treated 4 hrs post infection by time of addition assay; assay type: functional, organism-based
# How it was run: (§2)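 Time-of-addition assay: MDCK cells infected with VR1679 at MOI = 0.1, with compound added before infection or at various times post-infection. Percent protection of cells from virus killing was calculated by a formula. Data are the average of two independent experiments.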
# Influenza A virus H3N2 [5] = test: Antiviral activity against Influenza A virus H3N2 VR1679 infected in MDCK cells assessed as inhibition of virus-induced cytocidal activity compound treated 2 hrs post infection by time of addition assay; assay type: functional, organism-based; how it was run: as §2
# [6] = Selectivity ratio of EC50 for Influenza A virus (A/Puerto Rico/8/34(H1N1)) infected in MDCK cells to EC50 for Influenza A virus H3N2 VR1679 infected in MDCK cells; assay type: functional
# Influenza A virus H3N2 [7] = test: Antiviral activity against Influenza A virus H3N2 VR1679 infected in MDCK cells assessed as inhibition of virus-induced cytocidal activity compound treated 6 hrs post infection by time of addition assay; assay type: functional, organism-based; how it was run: as §2
# Influenza A virus H3N2 [8] = test: Antiviral activity against Influenza A virus H3N2 VR1679 infected in MDCK cells assessed as inhibition of virus-induced cytocidal activity pretreated with compound before infection by time of addition assay; assay type: functional, organism-based; how it was run: as §2
SMILES,CC50 at 48 h [1] [µM],EC50 (Influenza A virus) [µM],other results
Cc1onc(-c2ccccc2)c1C(=O)N1CCN(c2ccc([N+](=O)[O-])cc2Cl)CC1 [NUCLEOZIN],> 80,0.71,
CCOC(=O)C1=C[C@@H](OC(CC)CC)[C@H](NC(C)=O)[C@@H](N)C1 [OSELTAMIVIR],> 80,> 80,inhibition (Influenza A virus H3N2 [2]): inactive; EC50 (Influenza A virus H3N2 [3]): > 80 µM; Activity (MDCK): inactive; inhibition (Influenza A virus H3N2 [4]): Active; inhibition (Influenza A virus H3N2 [5]): Active; Ratio EC50 [6]: >200; inhibition (Influenza A virus H3N2 [7]): inactive; inhibition (Influenza A virus H3N2 [8]): Active
C1CCN2C[C@@H]3C[C@@H](CN4CCCC[C@H]34)[C@H]2C1,> 80,21.3,
O=c1cccc2n1C[C@@H]1CNC[C@H]2C1 [CYTISINICLINE],> 80,> 80,
C1=C2CCCN(CC3CCCCC3)[C@H]2[C@@H]2C[C@H]1[C@H]1CCCCN1C2,> 80,29.3,
NC12CC3CC(CC(C3)C1)C2 [AMANTADINE],> 80,> 80,
C1CCN2C[C@@H]3C[C@@H](CN4CCCC[C@@H]34)[C@H]2C1 [SPARTEINE],> 80,19.7,
CCN1CCCC2=C[C@H]3C[C@H](CN4CCCC[C@H]34)[C@@H]21,> 80,7.7,
O=C(NCCN1CCCC2=C[C@H]3C[C@H](CN4CCCC[C@H]34)[C@@H]21)c1ccccc1F,> 80,5.5,
CN1CCC[C@@H]2C[C@H]3C[C@H](CN4CCCC[C@H]34)[C@@H]21,> 80,6.2,inhibition (Influenza A virus H3N2 [2]): Active; inhibition (Influenza A virus H3N2 [3]): Active; Activity (MDCK): Active; inhibition (Influenza A virus H3N2 [4]): Active; inhibition (Influenza A virus H3N2 [5]): Active; inhibition (Influenza A virus H3N2 [7]): inactive; inhibition (Influenza A virus H3N2 [8]): Active
O=C1CCC[C@@H]2[C@H]3CCCN4CCC[C@@H](CN12)[C@@H]34 [MATRINE],> 80,> 80,
C1CN[C@@H]2C(C1)C[C@H]1C[C@@H]2CN2CCCC[C@H]12 (mixture of isomers),> 80,11.2,
C1=C2CCCN(CC3CCC3)[C@H]2[C@@H]2C[C@H]1[C@H]1CCCCN1C2,> 80,18.8,
C1=C2CCCN(CC3CC3)[C@H]2[C@@H]2C[C@H]1[C@H]1CCCCN1C2,> 80,15.1,
O=C(c1ccc(C(=O)N2CCCC3=C[C@H]4C[C@H](CN5CCCC[C@H]45)[C@@H]32)s1)N1CCCC2=C[C@H]3C[C@H](CN4CCCC[C@H]34)[C@@H]21,> 80,2.4,
CN1CC2CC(C1)c1cccc(=O)n1C2 (configuration not stated),> 80,> 80,
C1=C2CCCN[C@H]2[C@@H]2C[C@H]1[C@H]1CCCCN1C2,> 80,14.5,
CC(C)CN1CCCC2=C[C@H]3C[C@H](CN4CCCC[C@H]34)[C@@H]21,> 80,34.5,
CN1CCC[C@H]2C[C@H]3C[C@H](CN4CCCC[C@H]34)[C@@H]21,> 80,8.1,
CN1CCCC2=C[C@H]3C[C@H](CN4CCCC[C@H]34)[C@@H]21,> 80,9.6,
O=C1CCC[C@@H]2[C@H]3CCC[N+]4([O-])CCC[C@@H](CN12)[C@@H]34 (some centres not stated) [OXYMATRINE],> 80,> 80,
